# Assay results of several laboratories.
SMILES,assay,system,conditions,quantity,value
CC(C)(O)c1ccccc1-c1ccc2[nH]c(/C=C/c3ccc(C(F)(F)F)cc3)nc2c1,,"male human, plasma","oral, 5 mg, single dose, fasted, healthy volunteers",half-life,29.9 h
CC[C@H](C)[C@H](NC(=O)[C@H](CCC(=O)O)NC(=O)[C@H](CO)NC(=O)[C@@H](NC(=O)[C@@H](N)CO)C(C)C)C(=O)N[C@@H](CCC(N)=O)C(=O)N[C@@H](CC(C)C)C(=O)N[C@@H](CCSC)C(=O)N[C@@H](Cc1cnc[nH]1)C(=O)N[C@@H](CC(N)=O)C(=O)N[C@@H](CC(C)C)C(=O)NCC(=O)N[C@@H](CCCCN)C(=O)N[C@@H](Cc1cnc[nH]1)C(=O)N[C@@H](CC(C)C)C(=O)N[C@@H](CC(N)=O)C(=O)N[C@@H](CO)C(=O)N[C@@H](CCSC)C(=O)N[C@@H](CCC(=O)O)C(=O)N[C@@H](CCCN=C(N)N)C(=O)N[C@H](C(=O)N[C@@H](CCC(=O)O)C(=O)N[C@@H](Cc1c[nH]c2ccccc12)C(=O)N[C@@H](CC(C)C)C(=O)N[C@@H](CCCN=C(N)N)C(=O)N[C@@H](CCCCN)C(=O)N[C@@H](CCCCN)C(=O)N[C@@H](CC(C)C)C(=O)N[C@@H](CCC(N)=O)C(=O)N[C@@H](CC(=O)O)C(=O)N[C@H](C(=O)N[C@@H](Cc1cnc[nH]1)C(=O)N[C@@H](CC(N)=O)C(=O)N[C@@H](Cc1ccccc1)C(=O)O)C(C)C)C(C)C,"chemical stability, HPLC",aqueous buffer,"0.5 mg/mL, 5 min, pH 6.5",compound remaining,100%
CC(=O)N[C@@H](Cc1ccccc1)C(=O)N[C@@H](Cc1ccccc1)C(=O)N1CCC[C@H]1C(=O)N[C@@H](CC(C)C)C(=O)NCC(=O)N[C@@H](CC(C)C)C(=O)N[C@@H](C)C(=O)NCC(=O)N[C@@H](CC(=O)O)C(=O)N[C@@H](CC(=O)O)C(=O)O,chemical stability,"human, plasma","1 mM, pH 7.4",half-life,20.7 h
CCn1c2ccccc2c2cc(-n3nncc3-c3ccccc3)ccc21,,"female BALB/c mouse, plasma","intraperitoneal, 10 mg/kg, single dose",Vd/F,~0.4 L
CC(C)n1cc(C#N)c2cc(-n3cc(C(=O)O)cn3)ccc21,,"human, plasma","oral, 400 mg, single dose, fasted, healthy volunteers",half-life,13.1 h
CC(C)(C)c1ccc(O)c(CN(Cc2cc(C(C)(C)C)ccc2O)C2CCC(NC(N)=O)CC2)c1 (stereo not drawn),,"male C57BL/6 mouse, plasma","intraperitoneal, 10 mg/kg, single dose",Vd,3.7 L
CCCCC(=O)OCOC(=O)C1CC(C)(C)N([O])C1(C)C (stereo not drawn),chemical stability,"bovine, serum",,half-life,0.817 h
COCCOc1cnc2ccn([C@H](C)c3nnc4c(F)cc(-c5cnn(C)c5)cn34)c(=O)c2c1,,"human, plasma","oral, 25 mg, multiple doses, once daily, patients",half-life,6.3 h
C[C@]1(c2nc3c(C(N)=O)cccc3[nH]2)CCCN1,,"male rhesus monkey, plasma","oral, 5 mg/kg, single dose",AUC(0-inf),3.7 µM·h
